For eight compounds, IC50 results are on record in ChEMBL document CHEMBL5376013, “Design, synthesis and biological evaluation of novel morpholinopyrimidine-5-carbonitrile derivatives as dual PI3K/mTOR inhibitors” (RSC Med Chem, 2024).

Data set [1] relates to SR. Description: cells. Conditions: Homo sapiens.
For data set [2], the system named is SR. Description: Antiproliferative activity against human SR cells assessed as inhibition of cell growth. The format is functional, cell-based. The gist of the method: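 SR leukemia cells from ATCC were cultured in DMEM with 10% FBS, 10 ug/ml insulin and 1% penicillin-streptomycin. Reconstituted MTT was added at 10% of culture volume for 2–4 h. Formazan was dissolved in solubilization solution and read at 570 nm. Viability was calculated as treated A570 over untreated A570 ×100, with dose-response curves.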

The nature of data set [3]: Inhibition of PI3K (unknown origin). Further details: species or system Homo sapiens. The gist of the method:
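ELISA kit PI3 kinase assay with LY294002 as reference. Inhibitor preincubated 10 min before PIP2 substrate in kinase reaction buffer (25 µl final), 1 h reaction. Product detected by competition with biotinylated PIP3 for GRP1, with SA-HRP and TMB colour.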

Data set [4] can be described thus: Cytotoxicity against human PCS-800-011 cells assessed as inhibition of cell growth by MTT assay. The format is toxicity, cell-based. A general note: Formazan colour is commonly taken as a measure of viable cells.
The subject of data set [5] is PC-3. Description: Antiproliferative activity against human PC-3 cells assessed as inhibition of cell growth by MTT assay. The class given is functional, cell-based.
In data set [6] the test system is MCF7. Description: Antiproliferative activity against human MCF7 cells assessed as inhibition of cell growth by MTT assay. The format is functional, cell-based.
Data set [7] concerns A549. Description: Antiproliferative activity against human A549 cells assessed as inhibition of cell growth by MTT assay. The format is functional, cell-based.
The target in data set [8] is Serine/threonine-protein kinase mTOR (Homo sapiens, UniProt P42345). Description: Inhibition of mTOR (unknown origin) incubated for 1 hr by ELISA analysis. The gist of the method:
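Glutathione-coated plate loaded with mTOR substrate (1 h, room temperature). mTOR with compound in 2X kinase assay buffer, 30 min at 30 °C, then stop solution. Phospho-p70S6K-T389 detected by primary antibody, then HRP conjugate (1 h each), TMB, A450 with 540 or 595 nm reference.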
(An ELISA detects its analyte on a solid surface through an enzyme-linked reagent.)

One may read the IC50 as the midpoint of a concentration-inhibition curve. Compound `COc1cccc2c1C(=O)c1c(O)c3c(c(O)c1C2=O)C[C@@](O)(C(=O)CO)C[C@@H]3O[C@H]1C[C@H](N)[C@H](O)[C@H](C)O1` [DOXORUBICIN] showed a half-maximal inhibitory concentration (IC50) in data set [1] of 0.59 µM.

With `COc1ccc(-c2nc(N/N=C/c3cccc(O)c3)nc(N3CCOCC3)c2C#N)cc1`, the IC50 stood at 13.6 µM in data set [2] and 6.09 µM in data set [3].

For the compound `COc1ccc(-c2nc(N/N=C/c3cccc(Br)c3)nc(N3CCOCC3)c2C#N)cc1`, the IC50 in data set [2] was 0.76 µM; in data set [3], 6.09 µM.

As to `CN[C@@H]1C[C@H]2O[C@@](C)([C@@H]1OC)n1c3ccccc3c3c4c(c5c6ccccc6n2c5c31)C(=O)NC4` [STAUROSPORINE], the half-inhibitory concentration (IC50) in data set [4] came out at 18.3 µM.

`O=c1[nH]cc(F)c(=O)[nH]1` [FLUOROURACIL] registered an IC50 in data set [1] of 7.38 µM.

Turning to `O=S1(=O)CCc2nc(N3N=C(c4ccc(F)cc4)C[C@@H]3c3ccc(Cl)c(Cl)c3)nc(N3CCOCC3)c2C1`, the IC50 in data set [5] turned out to be 19.1 µM; in data set [6], 30.7 µM; in data set [7], 23.8 µM.

`COc1ccc(-c2nc(N/N=C/c3ccc(O)c(OC)c3)nc(N3CCOCC3)c2C#N)cc1`: the figures for the IC50 in data set [2] and in data set [3] were 4.37 µM and 6.09 µM, respectively.

The compound `CO[C@H]1C[C@@H]2CC[C@@H](C)[C@@](O)(O2)C(=O)C(=O)N2CCCC[C@H]2C(=O)O[C@H]([C@H](C)C[C@@H]2CC[C@@H](OCCO)[C@H](OC)C2)CC(=O)[C@H](C)/C=C(\C)[C@@H](O)[C@@H](OC)C(=O)[C@H](C)C[C@H](C)/C=C/C=C/C=C/1C` [EVEROLIMUS] yielded a half-maximal inhibitory concentration (IC50) in data set [8] of 0.53 µM.
